Data on 7 compounds can be found in publication PMC9516706 (JACS Au, 2022).

Series [1] relates to A431 cells. Briefly: Tyrosine kinase inhibitor assay. It is filed as cell-based, human.
Series [2] deals with HeLa, A431, MCF-7, HepG2, MvE and HEK293 cells. Description: Cytotoxicity assay. It is filed as cell-based, human. Conditions: up to 0.1 wt %; four different cell lines. The gist of the method:
(§1)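 Cells were seeded in 96-well plates and grown for 24 h. Medium was then replaced with medium containing the peptide amphiphile, and cells were incubated a further 20 h. Viability was read with WST-8 reagent. Lines were HeLa, A431, MCF-7 and HepG2 cancer cells, plus MvE and HEK293 normal cells.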

Series [3] can be described thus: TEM observation of self-assembly. It is filed as physicochemical. Conditions: 1.0 wt % in PBS(+), stained with 2.0 wt % phosphotungstic acid, 200 kV. The gist of the method:
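A carbon-supported TEM grid was dipped in a 1.0 wt % peptide amphiphile solution in PBS(+) containing Ca²⁺ and Mg²⁺. The grid was dried, negatively stained with 2.0 wt % phosphotungstic acid, and imaged at 200 kV accelerating voltage.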

For series [4], the system named is A431 cells. Briefly: Cytotoxicity assay. It counts as cell-based, human. To be noted: for Selective cytotoxicity to A431 cells: five different cell lines compared, cell viability assay. The gist of the method: as §1
Series [5] has as its system A431 cells. Description: Fluorescence recovery after photobleaching. It is filed as cell-based, human. To be noted: 0.08 wt% C16-E4Y for 1 h, without C16-E4Y recovery within 1 s.
The next series deals with A431 tumor. Description: Antitumor activity in vivo, A431-xenografted nude mice. Conditions: same regimen, against PBS control group, n = 6. The gist of the method:
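Nude mice with A431 cells injected subcutaneously into the flank. PBS (30 μL) with 1.5 wt % test compound was injected directly into the tumour three times a week for 3 weeks, against a PBS control. Bodyweight was followed during dosing, and tumour volume was taken as longer diameter × shorter diameter² × 0.5. Mice were sacrificed 4 weeks after inoculation; n = 6.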

A further series concerns HeLa cells. Briefly: Apoptosis and necrosis detection. It is filed as cell-based, human. To be noted: C16-E4Y 0.08 wt %, 1 h, counting at least 1000 cells in CLSM images. The gist of the method:
(§2)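 Cells were grown on a dish for 24 h, then given medium containing test compound at 0.08 wt % for 1 h. Cells were stained with annexin V-FITC and propidium iodide using an apoptotic/necrotic/healthy cell detection kit. Staining was imaged by CLSM, with PI fluorescence marking membrane-damaged cells.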

The subject of the next series is HepG2 cells. Description: Detection of a peptide amphiphile phosphorylated in cells. It counts as cell-based, human. To be noted: HepG2 cells cultured with 0.05 wt % C16-E4Y; medium and cell lysate.
Series [6] relates to A431 cells. Description: Localization of peptide amphiphiles in cells. It is filed as cell-based, human. To be noted: C16-E4Y 0.05 wt % with NBD-C8-E4Y 0.001 wt %, 24 h, ER-tracker and MitoRed, CLSM.
The nature of series [7]: Gel formation of C16-E4Y phosphorylated by tyrosine kinase. To be noted: C16-E4Y 1 wt%, ATP 15 mM, c-Src kinase 6 µg/mL, 1× kinase buffer, 37 °C, 7 days. It counts as physicochemical.
Series [8] has as its system A431 cells. Briefly: Apoptosis and necrosis detection. It counts as cell-based, human. Conditions: C16-E4Y 0.08 wt %, 1 h, counting at least 1000 cells in CLSM images. The gist of the method: as §2

Turning to `C#Cc1cccc(Nc2ncnc3cc(OCCOC)c(OCCOC)cc23)c1` [erlotinib], the “Effect of EGFR inhibitor on the cytotoxicity of C16-E4Y” value in the series on A431 cells [1] is “alleviated the cytotoxicity”.

As for “N-capryloyl-Glu-Glu-Glu-Glu-Tyr [C8-E4Y]”, in series [2], the “Cytotoxicity toward all cell lines tested” value is “did not show cytotoxicity”. The “Self-assembly morphology by TEM” value in [3] is “did not form any self-assembly body”.

As for N-lauroyl-Glu-Glu-Glu-Glu-Tyr [C12-E4Y], the “Cytotoxicity toward all cell lines tested” value in [2] was “did not show cytotoxicity”. Also, the “Self-assembly morphology by TEM” value in [3] is recorded as “formed only a few isolated short fibers”.

With N-palmitoyl-Glu-Glu-Glu-Glu [C16-E4], the “Selective cytotoxicity to A431 cells” value in the series with A431 cells [4] was “did not exhibit selective cytotoxicity”.

Take “N-palmitoyl-Glu-Glu-Glu-Glu-Phe [C16-E4F]”: in the series on A431 cells [4], the “Selective cytotoxicity to A431 cells” value is listed as “did not exhibit selective cytotoxicity”.

As for “N-palmitoyl-Glu-Glu-Glu-Glu-Ser [C16-E4S]”, the “Selective cytotoxicity to A431 cells” value with A431 cells [4] is reported as “did not exhibit selective cytotoxicity”.

In the case of “N-palmitoyl-Glu-Glu-Glu-Glu-Tyr [C16-E4Y]”, the “Fluorescence recovery of ER-tracker after photobleaching” value in the series on A431 cells [5] was “recovered relatively slowly”. The “Cytotoxicity toward A431 cells compared with the other cell lines” value in the series with A431 cells [4] (0.05 wt %, 20 h incubation, WST-8, five replicates) is listed as “remarkably higher cytotoxicity”. The “Dose dependence of cytotoxicity” value in the series with A431 cells [4] (A431 cells, Figure 3b) is given as “dose-dependent”. For the same compound, the “Bodyweight of treated mice” value with A431 tumor is on record as “comparable to those of the control group”. In addition, the “Cells in early apoptosis” value is 0.4% in the series on HeLa cells and 15.4% in the series with A431 cells [8]. The “Intracellular phosphorylation (C16-E4pY by MALDI-TOF/MS)” value with HepG2 cells is “not detected”. Moreover, in [3], the “Self-assembly morphology by TEM” value is “nanosized strings several hundred nanometers in length”. The Intracellular localization entry with A431 cells [6] is “accumulated on ER selectively”. Further, in series [7], the “Gelation after incubation with a tyrosine kinase and ATP” value is on record as “partially gelated”.
